Measurements pooled from the literature.
PIK3CA E545K: Phosphatidylinositol 4,5-bisphosphate 3-kinase catalytic subunit alpha isoform (PIK3CA, Homo sapiens, UniProt P42336, E545K)
PIK3CA: Phosphatidylinositol 4,5-bisphosphate 3-kinase catalytic subunit alpha isoform (PIK3CA, Homo sapiens, UniProt P42336)
PIK3CA I800L: Phosphatidylinositol 4,5-bisphosphate 3-kinase catalytic subunit alpha isoform (PIK3CA, Homo sapiens, UniProt P42336, I800L)
PIK3CA H1047L: Phosphatidylinositol 4,5-bisphosphate 3-kinase catalytic subunit alpha isoform (PIK3CA, Homo sapiens, UniProt P42336, H1047L)
PIK3CA M1043I: Phosphatidylinositol 4,5-bisphosphate 3-kinase catalytic subunit alpha isoform (PIK3CA, Homo sapiens, UniProt P42336, M1043I)
PIK3CA C420R: Phosphatidylinositol 4,5-bisphosphate 3-kinase catalytic subunit alpha isoform (PIK3CA, Homo sapiens, UniProt P42336, C420R)
PIK3CA E542K: Phosphatidylinositol 4,5-bisphosphate 3-kinase catalytic subunit alpha isoform (PIK3CA, Homo sapiens, UniProt P42336, E542K)

SMILES | target | effect on | technique | concentration | remaining binding [%]
O=C(Nc1ccc(Oc2ccc(F)cc2)cc1)N1CCc2ncccc2[C@H]1c1ccc(F)cc1 | PIK3CA E545K | cell-free assay | competition with immobilised ligand | 1 µM | 73
CCN1CCN(Cc2ccc(C(=O)Nc3ccc(C)c(Oc4ccc5c(c4)CC(=O)N5)c3)cc2C(F)(F)F)CC1 | Phosphatidylinositol 4,5-bisphosphate 3-kinase catalytic subunit alpha isoform (PIK3CA, Homo sapiens, UniProt P42336, Q546K) | binding | competition with immobilised ligand | 1 µM | 100
CCCOc1ccc([C@H]2[C@H](C(=O)O)[C@@H](c3ccc4c(c3)OCO4)CN2CC(=O)Nc2c(CC)cccc2CC)cc1 | PIK3CA | cell-free assay | competition with immobilised ligand | 1 µM | 80
Cc1cnc(Nc2ccc(C(=O)N3CCC(N4CCCC4)CC3)cc2)nc1-c1cc2ccccc2s1 | PIK3CA I800L | binding | competition with immobilised ligand | 1 µM | 100
Nc1ncc2c(n1)-c1c([nH]c3ccc(C#CC4CC4)cc13)CCCC2 | PIK3CA H1047L | binding | competition with immobilised ligand | 1 µM | 80
Cc1cc(NC(=O)c2cccc(S(F)(F)(F)(F)F)c2)cc(-n2ccn3nc(-c4cccnc4)cc23)c1 | PIK3CA M1043I | cell-free assay | competition with immobilised ligand | 1 µM | 30.3
C[C@@H]1CCN(c2nccc(-c3cnn4ncccc34)n2)C1 | PIK3CA H1047L | binding |  | 1 µM | 75
CN1CCN(c2ccc(Nc3nccc(-c4ccccc4)n3)cc2C(F)(F)F)CC1 | PIK3CA E545K | binding |  | 10 µM | 68
CN(C)c1ncc(F)c(-c2cnn3ncccc23)n1 | PIK3CA | binding |  | 1 µM | 77
COc1cnc(Nc2cccc(S(N)(=O)=O)c2)nc1N1CCN(c2ccccc2)C(=O)C1 | PIK3CA I800L | binding | competition with immobilised ligand | 1 µM | 59
CN(CCCC(F)(F)F)c1nccc(-c2cnn3ncccc23)n1 | PIK3CA I800L | binding |  | 1 µM | 100
O=C(Nc1c[nH]nc1C(=O)NC1CCNCC1)c1cc(F)cc(F)c1 | PIK3CA H1047L | binding | competition with immobilised ligand | 1 µM | 87
O=C(c1ccc(Nc2nccc(-c3cc4ccccc4s3)n2)cc1)N1CCC(N2CCCC2)CC1 | PIK3CA M1043I | binding | competition with immobilised ligand | 1 µM | 81
CCS(=O)(=O)c1cc2cc(C[C@@](O)(CC(C)(C)c3ccc(F)cc3C(N)=O)C(F)(F)F)[nH]c2cn1 | PIK3CA M1043I | cell-free assay | competition with immobilised ligand | 1 µM | 99
c1cnn2ncc(-c3ccnc(N4CCC45COC5)n3)c2c1 | PIK3CA E545K | binding |  | 1 µM | 86
O=C(NCCCN1CCOCC1)c1ccc(Nc2nccc(-c3cc4ccccc4s3)n2)cc1 | Phosphatidylinositol 4,5-bisphosphate 3-kinase catalytic subunit alpha isoform (PIK3CA, Homo sapiens, UniProt P42336, E545A) | binding | competition with immobilised ligand | 1 µM | 84
COc1ncc2cc3ccccc3nc2c1C#N | Phosphatidylinositol 4,5-bisphosphate 3-kinase catalytic subunit alpha isoform (PIK3CA, Homo sapiens, UniProt P42336, H1047Y) | cell-free assay | competition with immobilised ligand | 5 µM | 86
F[C@@H]1CCN(c2nccc(-c3cnn4ncccc34)n2)C1 | PIK3CA C420R | binding |  | 1 µM | 90
CCOCCn1cc(C(=O)Nc2ccc(-n3nc(-c4cccnc4)cc3C(F)(F)F)cn2)ccc1=O | PIK3CA E542K | cell-free assay | competition with immobilised ligand | 1 µM | 100
CN(C)c1nccc(-c2cnn3ncccc23)n1 | PIK3CA I800L | binding |  | 1 µM | 96
Cc1nc(Cc2cccc(C(F)(F)F)c2)sc1-c1ccc(C(N)=O)nc1 | PIK3CA C420R | cell-free assay | competition with immobilised ligand | 1 µM | 89
N[C@@H]1CCN(c2nccc(-c3cnn4ncccc34)n2)C1 | PIK3CA C420R | binding |  | 1 µM | 100
C=CC(=O)N1CCC(C(=O)NCC(=O)N2CCN(c3nc(-c4cnc(N)nc4C(F)F)nc(N4CCOCC4)n3)CC2)CC1 | PIK3CA C420R | binding | competition with immobilised ligand | 1 µM | 0.6
Cc1cc(C)c(-n2ccn3nc(-c4cccnc4)cc23)cc1NC(=O)c1cc(C#N)cc(S(F)(F)(F)(F)F)c1 | PIK3CA E542K | cell-free assay | competition with immobilised ligand | 0.1 µM | 83.6
